We go through nine compounds from ChEMBL document CHEMBL2380290, “Neonicotinic analogues: selective antagonists for α4β2 nicotinic acetylcholine receptors” (Bioorg Med Chem, 2013).

The target of assay [1] is T1, Neuronal acetylcholine receptor subunit alpha-7 (Homo sapiens, UniProt P36544). Nature of the assay: Displacement of [125I]alpha-bungarotoxin from human alpha7 nAChR overexpressed in human SH-SY5Y cells after 120 mins by liquid scintillation spectrometric analysis. The class given is cell-based.
T1 sequence (P36544 whole entry): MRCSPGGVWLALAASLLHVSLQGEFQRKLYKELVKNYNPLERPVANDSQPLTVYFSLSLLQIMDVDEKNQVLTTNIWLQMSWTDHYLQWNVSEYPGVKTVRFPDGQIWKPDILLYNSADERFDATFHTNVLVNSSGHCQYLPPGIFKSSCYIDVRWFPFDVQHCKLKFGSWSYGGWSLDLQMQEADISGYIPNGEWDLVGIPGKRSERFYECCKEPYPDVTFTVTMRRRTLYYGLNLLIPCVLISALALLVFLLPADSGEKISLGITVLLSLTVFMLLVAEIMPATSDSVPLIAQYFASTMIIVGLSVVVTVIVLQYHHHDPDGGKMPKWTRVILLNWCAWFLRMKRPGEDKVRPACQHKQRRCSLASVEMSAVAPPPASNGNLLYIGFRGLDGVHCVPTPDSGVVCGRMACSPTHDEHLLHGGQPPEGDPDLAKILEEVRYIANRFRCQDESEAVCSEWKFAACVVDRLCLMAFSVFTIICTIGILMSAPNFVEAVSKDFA
Assay [2] deals with T2, Neuronal acetylcholine receptor; alpha4/beta2 (Homo sapiens, UniProt P17787+P43681). Nature of the assay: Displacement of [3H]cytisine from human alpha4beta2 nAChR overexpressed in human SHEP cells after 75 mins by liquid scintillation spectrometric analysis. The class given is cell-based. In short, it runs like this: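 SH-EP1-hα4β2 membrane homogenates (30–50 µg protein) were incubated with 1 nM [3H]cytisine for 75 min at 4 °C in Tris binding saline, pH 7.0. Filtration on PEI-soaked GF/C filters, scintillation counting. Four experiments in triplicate.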
T2 sequence (P17787 whole entry): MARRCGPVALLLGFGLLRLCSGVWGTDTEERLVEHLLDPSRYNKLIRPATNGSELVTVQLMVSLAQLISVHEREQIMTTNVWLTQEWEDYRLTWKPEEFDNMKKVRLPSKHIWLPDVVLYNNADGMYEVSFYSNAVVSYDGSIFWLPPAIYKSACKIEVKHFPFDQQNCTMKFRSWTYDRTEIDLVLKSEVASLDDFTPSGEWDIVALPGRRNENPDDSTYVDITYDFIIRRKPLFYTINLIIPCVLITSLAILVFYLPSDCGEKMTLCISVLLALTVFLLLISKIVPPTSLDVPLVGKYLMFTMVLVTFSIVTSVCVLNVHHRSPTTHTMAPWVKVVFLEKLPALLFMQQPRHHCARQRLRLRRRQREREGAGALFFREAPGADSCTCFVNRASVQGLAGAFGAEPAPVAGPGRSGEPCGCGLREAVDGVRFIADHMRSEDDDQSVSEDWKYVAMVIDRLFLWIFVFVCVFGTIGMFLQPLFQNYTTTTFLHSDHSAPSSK
T2 sequence (P43681 whole entry): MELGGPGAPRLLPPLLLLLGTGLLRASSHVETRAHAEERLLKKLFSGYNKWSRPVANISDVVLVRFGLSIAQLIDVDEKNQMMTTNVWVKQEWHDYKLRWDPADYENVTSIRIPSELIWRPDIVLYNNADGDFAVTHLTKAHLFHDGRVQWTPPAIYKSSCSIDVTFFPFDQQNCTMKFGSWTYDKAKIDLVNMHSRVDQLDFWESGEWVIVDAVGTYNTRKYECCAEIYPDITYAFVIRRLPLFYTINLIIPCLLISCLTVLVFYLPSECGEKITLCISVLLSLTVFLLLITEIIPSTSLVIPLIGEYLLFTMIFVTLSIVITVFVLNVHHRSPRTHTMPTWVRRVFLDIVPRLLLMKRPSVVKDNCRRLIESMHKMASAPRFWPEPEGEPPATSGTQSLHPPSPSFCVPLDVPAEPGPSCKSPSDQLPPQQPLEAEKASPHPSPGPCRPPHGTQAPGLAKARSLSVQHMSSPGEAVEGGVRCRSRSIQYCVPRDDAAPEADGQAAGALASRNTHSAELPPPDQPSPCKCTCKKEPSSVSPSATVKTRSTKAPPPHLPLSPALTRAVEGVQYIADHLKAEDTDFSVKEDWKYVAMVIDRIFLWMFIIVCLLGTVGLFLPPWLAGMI

Assay [3] addresses T2, Neuronal acetylcholine receptor; alpha4/beta2. The assay can be described thus: Antagonist activity at (alpha4beta2)2beta2 nAChR (unknown origin) expressed in Xenopus oocytes assessed as inhibition of acetylcholine-induced current after 2 mins by two-electrode voltage clamp assay. The class given is cell-based, Oocyte.
Assay [4] shares this target. The assay can be described thus: Antagonist activity at (alpha4beta2)2alpha4 nAChR (unknown origin) expressed in Xenopus oocytes assessed as inhibition of acetylcholine-induced current after 2 mins by two-electrode voltage clamp assay. The class given is cell-based, Oocyte.
The target of assay [5] is Nicotinic acetylcholine receptor alpha4/beta2/alpha5 (Homo sapiens, UniProt P17787+P30532+P43681). The assay can be described thus: Antagonist activity at (alpha4beta2)2alpha5 nAChR (unknown origin) expressed in Xenopus oocytes assessed as inhibition of acetylcholine-induced current after 2 mins by two-electrode voltage clamp assay. The class given is cell-based, Oocyte.
Chain of Nicotinic acetylcholine receptor alpha4/beta2/alpha5 (P17787 whole entry): as the sequence (P17787 whole entry) above
Chain of Nicotinic acetylcholine receptor alpha4/beta2/alpha5 (P43681 whole entry): as the sequence (P43681 whole entry) above
Chain of Nicotinic acetylcholine receptor alpha4/beta2/alpha5 (P30532 whole entry): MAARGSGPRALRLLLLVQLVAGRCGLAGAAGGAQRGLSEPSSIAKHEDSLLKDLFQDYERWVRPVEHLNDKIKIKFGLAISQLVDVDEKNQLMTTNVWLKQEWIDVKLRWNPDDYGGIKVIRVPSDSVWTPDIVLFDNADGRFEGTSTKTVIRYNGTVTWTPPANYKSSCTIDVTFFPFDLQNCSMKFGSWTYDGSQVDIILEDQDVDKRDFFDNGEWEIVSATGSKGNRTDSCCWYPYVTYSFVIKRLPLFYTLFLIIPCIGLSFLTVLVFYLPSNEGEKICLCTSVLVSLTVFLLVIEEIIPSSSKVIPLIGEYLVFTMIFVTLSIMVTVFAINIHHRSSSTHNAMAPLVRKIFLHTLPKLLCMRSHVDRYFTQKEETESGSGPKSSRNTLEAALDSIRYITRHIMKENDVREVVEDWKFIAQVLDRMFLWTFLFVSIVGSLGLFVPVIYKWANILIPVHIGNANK

The target in assay [6] is T1, Neuronal acetylcholine receptor subunit alpha-7. The assay can be described thus: Displacement of [125I]alpha-bungarotoxin from human alpha7 nAChR overexpressed in human SH-SY5Y cells at 1 mM after 120 mins by liquid scintillation spectrometric analysis. The class given is cell-based. In short, it runs like this:
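Membranes from SH-SY5Y-hα7 cells (30–50 µg protein) were incubated with 1 nM [125I]α-BgTx in Tris binding saline, pH 7.0, for 120 min at 25 °C. […] GF/C filtration, top test concentration 1 mM. […] Four experiments, triplicate.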

The source made the active and inactive calls. The rule behind the calls is not given here.

As for `CN1CCC[C@H]1COC(=O)c1ccc(Br)cc1`, in assay [1], the IC50 was 21.1 µM, the inhibition constant Ki turned out to be 10.5 µM and the inhibition entry is “Dose-dependent effect”. In assay [2], the IC50 turned out to be 0.0784 µM, the Ki is 0.0224 µM and the inhibition entry is “Dose-dependent effect”.
`CN1CCC[C@H]1COC(=O)c1ccc(OCc2ccccc2)cc1`: the IC50 in assay [1] worked out at 2.3 µM; in assay [2] it was 0.0042 µM; in assay [3], 25.8 µM; in assay [4] it was 3.6 µM; in assay [5] it was 17.8 µM. The Ki is 1.1 µM in assay [1] and 0.0012 µM in assay [2]. The inhibition result in assay [1] and in assay [2] was “Dose-dependent effect” each time.
As for `CN1CCC[C@H]1COC(=O)c1ccc(OCc2ccccc2)nc1`, the values for the concentration for half-maximal inhibition (IC50) in assay [1] and in assay [2] were 59.1 µM and 0.166 µM, respectively. Also, the inhibition constant (Ki) came to 29.5 µM in assay [1] and 0.0455 µM in assay [2].
With `CN1CCC[C@H]1COC(=O)c1ccc(Cl)cc1`, the IC50 in assay [1] is 8.9 µM; in assay [2], 0.0394 µM; in assay [3], 3.6 µM; in assay [4], 95 µM; in assay [5], 6 µM. The figures for the Ki in assay [1] and in assay [2] were 4.5 µM and 0.0112 µM, respectively. Besides, the inhibition entry in assay [1] and in assay [2] was “Dose-dependent effect” in each case.
On to `CN1CCC[C@H]1COC(=O)c1cnc2ccccc2c1`, for which, in assay [1], the IC50 amounted to 97.3 µM, the Ki came to 48.7 µM and the inhibition result was “Dose-dependent effect”. Also, in assay [2], the IC50 is 0.759 µM, the Ki worked out at 0.217 µM and the inhibition entry is “Dose-dependent effect”.
For the compound `CN1CCC[C@H]1COC(=O)c1ccccc1`, the half-inhibitory concentration (IC50) in assay [1] was determined as 13.4 µM; in assay [2] it was 0.0819 µM; in assay [3], 2.5 µM; in assay [4], 313 µM; in assay [5], 52.3 µM. Further, the Ki worked out at 6.7 µM in assay [1] and 0.0234 µM in assay [2]. Also, the inhibition entry in assay [1] and in assay [2] was “Dose-dependent effect” each time.
With `CN1CCC[C@H]1COC(=O)c1ccc(Cl)nc1`, in assay [1], the IC50 amounted to 58.5 µM, the affinity corresponds to a Ki of 29.3 µM and the inhibition entry was “Dose-dependent effect”. Further, in assay [2], the IC50 amounted to 0.528 µM, the Ki was determined as 0.151 µM and the inhibition result was “Dose-dependent effect”.
With `CN1CCC[C@H]1COC(=O)c1cccc(N)c1`, the inhibition entry in assay [1] and in assay [2] was “Dose-dependent effect” throughout. Moreover, the IC50 in assay [2] was 0.0284 µM; in assay [3], 4.3 µM; in assay [4], 1.02 µM; in assay [5] it was 480 µM. This compound also gave a Ki in assay [2] of 0.0081 µM. The inhibition entry in assay [6] is “inactive”.
Regarding `CN1CCC[C@H]1COC(=O)c1cccc([N+](=O)[O-])c1`, the concentration for half-maximal inhibition (IC50) came out at 464 µM in assay [1] and 1.61 µM in assay [2]. For the same compound, the inhibition constant Ki in assay [1] worked out at 232 µM; in assay [2], 0.46 µM.
